Key:
Format in all cases: functional
Candida parapsilosis [1] = experiment: Increase in PXP2 gene expression in Candida parapsilosis CLIB214 at 50 uM after 2 hrs by microarray based transcriptional profiling relative to control
Summary of the method: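 Strain grown overnight in YPD at 30°C, diluted to A600 0.2 in YPD at 30°C; farnesol (40 mM methanol stock) added at 4 h (A600 0.8), final 50 μM; methanol-only control. Cells collected 2 h later for RNA. Labelled cDNA from 25 μg total RNA (Cy3/Cy5-dCTP) hybridized to 68-mer oligo arrays at 42°C ~16 h; six individual comparisons analysed statistically.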

Candida parapsilosis [2] = experiment: Decrease in STE23 gene expression in Candida parapsilosis CLIB214 at 50 uM after 2 hrs by microarray based transcriptional profiling relative to control
Summary of the method: (§1)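 Strain CLIB214 grown overnight in YPD at 30°C, diluted to A600 0.2 in fresh YPD at 30°C. After 4 h (A600 0.8), farnesol (40 mM methanol stock) added to 50 μM final, or an equal methanol volume as control; cells harvested 2 h later. RNA was accepted only with a 28S/18S ratio of 1.6–2.2. Cy3/Cy5-dCTP-labelled cDNA was made from 25 μg total RNA. Hybridisation was to duplicate-spotted 68-mer oligo arrays (3,849 genes) at 42°C for about 16 h. Six individual comparisons.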

Candida parapsilosis [3] = experiment: Decrease in CGD gene ortholog accession number orf19.4449 expression in Candida parapsilosis CLIB214 at 50 uM after 2 hrs by microarray based transcriptional profiling relative to control
Summary of the method: (§2)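 Cells in YPD at 30°C treated with 50 μM farnesol at 4 h, with a methanol control. RNA harvested 2 h later and kept only if 28S/18S ratio was 1.6–2.2 with no degradation. 25 μg total RNA oligo-dT primed and labeled with Cy3/Cy5-dCTP. Labeled cDNA hybridized about 16 h at 42°C to duplicate-spotted 68-mer oligo arrays. Six individual comparisons analyzed statistically.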

Candida parapsilosis [4] = experiment: Decrease in CGD gene ortholog accession number orf19.4372 expression in Candida parapsilosis CLIB214 at 50 uM after 2 hrs by microarray based transcriptional profiling relative to control; summary of the method: as §2
Candida parapsilosis [5] = experiment: Decrease in CGD gene ortholog accession number orf19.4253 expression in Candida parapsilosis CLIB214 at 50 uM after 2 hrs by microarray based transcriptional profiling relative to control; summary of the method: as §2
Candida albicans = experiment: Antifungal activity against Candida albicans assessed as microbila killing effect
Candida parapsilosis [6] = experiment: Increase in CGD gene ortholog accession number orf19.7270 expression in Candida parapsilosis CLIB214 at 50 uM after 2 hrs by microarray based transcriptional profiling relative to control; summary of the method: as §1
Candida parapsilosis [7] = experiment: Decrease in CGD gene ortholog accession number orf19.719 expression in Candida parapsilosis CLIB214 at 50 uM after 2 hrs by microarray based transcriptional profiling relative to control; summary of the method: as §1
Candida parapsilosis [8] = experiment: Decrease in CGD gene ortholog accession number orf19.2308 expression in Candida parapsilosis CLIB214 at 50 uM after 2 hrs by microarray based transcriptional profiling relative to control; summary of the method: as §2
Candida parapsilosis [9] = experiment: Decrease in GenBank accession number XP_457879.1 expression in Candida parapsilosis CLIB214 at 50 uM after 2 hrs by microarray based transcriptional profiling relative to control; summary of the method: as §1

## CC(C)=CCC/C(C)=C/CC/C(C)=C/CO [FARNESOL]
Candida parapsilosis [1]
  fold change (FC): 2.04
Candida parapsilosis [2]
  fold change (FC): 2.13
Candida parapsilosis [3]
  fold change (FC): 1.59
Candida parapsilosis [4]
  fold change (FC): 1.67
Candida parapsilosis [5]
  fold change (FC): 1.63
Candida albicans
  Activity: 80%
Candida parapsilosis [6]
  fold change (FC): 1.67
Candida parapsilosis [7]
  fold change (FC): 1.65
Candida parapsilosis [8]
  fold change (FC): 1.7
Candida parapsilosis [9]
  fold change (FC): 1.71

— ChEMBL document CHEMBL1157379, “Transcriptional response of Candida parapsilosis following exposure to farnesol” (2007)
